Converted amounts (≈) assume the structure as drawn.
Assays:
Streptococcus pneumoniae [1] = test: Antibacterial activity against Streptococcus pneumoniae M46A overexpressing patA, patB and inactivated patA with single mutation by standardized agar doubling dilution method in presence of 50 uM sodium orthovanadate efflux pump inhibitor; format: functional
Summary of the method: (§1)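 MICs were determined by BSAC agar doubling dilution in the presence of sodium orthovanadate at 50 μM. Cultures were grown in BHI broth for 24 h at 37°C in 5% CO2, with R6 as control. Synergy was defined as an MIC reduction of ≥2 dilutions with the inhibitor present.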

Streptococcus pneumoniae [2] = test: Antibacterial activity against Streptococcus pneumoniae M315 overexpressing patA, patB and inactivated patA with single mutation by standardized agar doubling dilution method in presence of 20 ug/ml reserpine efflux pump inhibitor; format: functional
Summary of the method: (§2)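 MICs determined by BSAC standardized agar doubling dilution. Strains were grown in brain heart infusion broth for 24 h at 37°C in 5% CO2. Inhibitor arms had reserpine at 20 μg/ml or sodium orthovanadate at 50 μM in the agar. Mutants were made by transforming magellan2 insertion amplimers into clinical isolates and selecting on spectinomycin 100 mg/liter, with a no-DNA spontaneous-mutation control.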

Streptococcus pneumoniae [3] = test: Antibacterial activity against Streptococcus pneumoniae M304 overexpressing patA, patB and inactivated patA with single mutation by standardized agar doubling dilution method in presence of 50 uM sodium orthovanadate efflux pump inhibitor; format: functional; summary of the method: as §2
Streptococcus pneumoniae [4] = test: Antibacterial activity against fluoroquinolone-resistant Streptococcus pneumoniae M98 FQ-R overexpressing patA, patB by standardized agar doubling dilution method; format: functional
Summary of the method: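 Clinical S. pneumoniae isolates grown in BHI broth 24 h at 37°C in 5% CO2. MICs by agar doubling dilution per BSAC guidelines, alone or with efflux inhibitor reserpine (20 μg/ml) or sodium orthovanadate (50 μM). Synergy defined as ≥2-dilution MIC reduction in presence of inhibitor.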

Streptococcus pneumoniae [5] = test: Antibacterial activity against Streptococcus pneumoniae M311 overexpressing patA, patB and inactivated patA with single mutation by standardized agar doubling dilution method; format: functional; summary of the method: as §2
Streptococcus pneumoniae [6] = test: Antibacterial activity against fluoroquinolone, dye-susceptible Streptococcus pneumoniae by standardized agar doubling dilution method in presence of 50 uM sodium orthovanadate efflux pump inhibitor; format: functional
Summary of the method: (§3)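 MIC by agar doubling dilution following BSAC guidelines. Strains grown in brain heart infusion broth 24 h at 37°C in 5% CO2. Where an efflux pump inhibitor applies, MIC redetermined with reserpine at 20 μg/ml or sodium orthovanadate at 50 μM. Synergy taken as a fall in MIC of ≥2 dilutions with inhibitor present. Dye resistance defined relative to R6 (both dyes ≥2 dilutions higher).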

Streptococcus pneumoniae [7] = test: Antibacterial activity against Streptococcus pneumoniae M315 overexpressing patA, patB and inactivated patA with single mutation by standardized agar doubling dilution method in presence of 50 uM sodium orthovanadate efflux pump inhibitor; format: functional; summary of the method: as §1
Streptococcus pneumoniae [8] = test: Antibacterial activity against Streptococcus pneumoniae M45B overexpressing patA, patB and inactivated patB with single mutation by standardized agar doubling dilution method in presence of 50 uM sodium orthovanadate efflux pump inhibitor; format: functional; summary of the method: as §1
Streptococcus pneumoniae [9] = test: Antibacterial activity against fluoroquinolone-resistant Streptococcus pneumoniae by standardized agar doubling dilution method in presence of 20 ug/ml reserpine efflux pump inhibitor; format: functional; summary of the method: as §3
Streptococcus pneumoniae [10] = test: Antibacterial activity against Streptococcus pneumoniae M310 overexpressing patA, patB and inactivated patB with single mutation by standardized agar doubling dilution method in presence of 20 ug/ml reserpine efflux pump inhibitor; format: functional; summary of the method: as §2
Streptococcus pneumoniae [11] = test: Antibacterial activity against wild-type Streptococcus pneumoniae R6 by standardized agar doubling dilution method in presence of 50 uM sodium orthovanadate efflux pump inhibitor
Streptococcus pneumoniae [12] = test: Antibacterial activity against Streptococcus pneumoniae M45A overexpressing patA, patB and inactivated patA with single mutation by standardized agar doubling dilution method in presence of 20 ug/ml reserpine efflux pump inhibitor; format: functional
Summary of the method: (§4)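 MICs were determined by BSAC agar doubling dilution in the presence of reserpine at 20 μg/ml. Strains were grown in BHI broth for 24 h at 37°C in 5% CO2, with R6 as control. Synergy was defined as an MIC drop of ≥2 dilutions with the inhibitor.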

Streptococcus pneumoniae [13] = test: Antibacterial activity against Streptococcus pneumoniae M298 overexpressing patA, patB and inactivated patA with single mutation by standardized agar doubling dilution method in presence of 20 ug/ml reserpine efflux pump inhibitor; format: functional; summary of the method: as §2
Streptococcus pneumoniae [14] = test: Antibacterial activity against fluoroquinolone, dye-susceptible Streptococcus pneumoniae by standardized agar doubling dilution method; format: functional; summary of the method: as §3
Streptococcus pneumoniae [15] = test: Antibacterial activity against Streptococcus pneumoniae M50A overexpressing patA, patB and inactivated patA with single mutation by standardized agar doubling dilution method in presence of 50 uM sodium orthovanadate efflux pump inhibitor; format: functional; summary of the method: as §1
Streptococcus pneumoniae [16] = test: Antibacterial activity against Streptococcus pneumoniae M316 overexpressing patA, patB and inactivated patA with single mutation by standardized agar doubling dilution method in presence of 50 uM sodium orthovanadate efflux pump inhibitor; format: functional; summary of the method: as §1
Streptococcus pneumoniae [17] = test: Antibacterial activity against Streptococcus pneumoniae M308 overexpressing patA, patB and inactivated patB with single mutation by standardized agar doubling dilution method in presence of 20 ug/ml reserpine efflux pump inhibitor; format: functional; summary of the method: as §2
Streptococcus pneumoniae [18] = test: Antibacterial activity against Streptococcus pneumoniae M300 overexpressing patA, patB and inactivated patA with single mutation by standardized agar doubling dilution method in presence of 20 ug/ml reserpine efflux pump inhibitor; format: functional; summary of the method: as §2
Streptococcus pneumoniae [19] = test: Antibacterial activity against fluoroquinolone, dye-resistant Streptococcus pneumoniae M297 overexpressing patA, patB by standardized agar doubling dilution method; format: functional; summary of the method: as §3
Streptococcus pneumoniae [20] = test: Antibacterial activity against wild type Streptococcus pneumoniae M3 NCTC 7466 type 2 by standardized agar doubling dilution method; format: functional; summary of the method: as §3
Streptococcus pneumoniae [21] = test: Antibacterial activity against fluoroquinolone, dye-resistant Streptococcus pneumoniae M74 overexpressing patA, patB by standardized agar doubling dilution method in presence of 20 ug/ml reserpine efflux pump inhibitor; format: functional; summary of the method: as §3
Streptococcus pneumoniae [22] = test: Antibacterial activity against Streptococcus pneumoniae M45B overexpressing patA, patB and inactivated patB with single mutation by standardized agar doubling dilution method in presence of 20 ug/ml reserpine efflux pump inhibitor; format: functional; summary of the method: as §4
Streptococcus pneumoniae [23] = test: Antibacterial activity against Streptococcus pneumoniae M302 overexpressing patA, patB and inactivated patA with single mutation by standardized agar doubling dilution method in presence of 50 uM sodium orthovanadate efflux pump inhibitor; format: functional; summary of the method: as §2
Streptococcus pneumoniae [24] = test: Antibacterial activity against Streptococcus pneumoniae M317 overexpressing patA, patB and inactivated patB with single mutation by standardized agar doubling dilution method in presence of 20 ug/ml reserpine efflux pump inhibitor; format: functional; summary of the method: as §4
Streptococcus pneumoniae [25] = test: Antibacterial activity against Streptococcus pneumoniae M308 overexpressing patA, patB and inactivated patB with single mutation by standardized agar doubling dilution method in presence of 50 uM sodium orthovanadate efflux pump inhibitor; format: functional; summary of the method: as §2
Streptococcus pneumoniae [26] = test: Antibacterial activity against Streptococcus pneumoniae M318 overexpressing patA, patB and inactivated patA with single mutation by standardized agar doubling dilution method in presence of 20 ug/ml reserpine efflux pump inhibitor; format: functional; summary of the method: as §4
Streptococcus pneumoniae [27] = test: Antibacterial activity against Streptococcus pneumoniae M311B overexpressing patA, patB and inactivated patB with single mutation by standardized agar doubling dilution method; format: functional; summary of the method: as §2
Streptococcus pneumoniae [28] = test: Antibacterial activity against Streptococcus pneumoniae M87B overexpressing patA, patB and inactivated patB with single mutation by standardized agar doubling dilution method in presence of 20 ug/ml reserpine efflux pump inhibitor; format: functional; summary of the method: as §4
Streptococcus pneumoniae [29] = test: Antibacterial activity against fluoroquinolone, dye-resistant Streptococcus pneumoniae M87 overexpressing patA, patB by standardized agar doubling dilution method in presence of 50 uM sodium orthovanadate efflux pump inhibitor; format: functional; summary of the method: as §3

SMILES | MIC (Streptococcus pneumoniae [1]) [mg/L] | MIC (Streptococcus pneumoniae [2]) [mg/L] | MIC (Streptococcus pneumoniae [3]) [mg/L] | MIC (Streptococcus pneumoniae [4]) [mg/L] | MIC (Streptococcus pneumoniae [5]) [mg/L] | MIC90 (Streptococcus pneumoniae [6]) [mg/L] | MIC (Streptococcus pneumoniae [7]) [mg/L] | MIC (Streptococcus pneumoniae [8]) [mg/L] | MIC90 (Streptococcus pneumoniae [9]) [mg/L] | MIC (Streptococcus pneumoniae [10]) [mg/L] | MIC (Streptococcus pneumoniae [11]) [mg/L] | MIC (Streptococcus pneumoniae [12]) [mg/L] | MIC (Streptococcus pneumoniae [13]) [mg/L] | MIC90 (Streptococcus pneumoniae [14]) [mg/L] | MIC (Streptococcus pneumoniae [15]) [mg/L] | MIC (Streptococcus pneumoniae [16]) [mg/L] | MIC (Streptococcus pneumoniae [17]) [mg/L] | MIC (Streptococcus pneumoniae [18]) [mg/L] | MIC (Streptococcus pneumoniae [19]) [mg/L] | MIC (Streptococcus pneumoniae [20]) [mg/L] | further results
CC[n+]1c(-c2ccccc2)c2cc(N)ccc2c2ccc(N)cc21.[Br-] [HOMIDIUM BROMIDE] | 0.5 | 0.12 | 0.25 | 4 | 0.5 | 0.25 | 0.25 | 0.5 | 0.5 | 0.5 | 0.12 | 0.5 | 0.5 | 2 | 0.5 | 0.5 | 0.25 | 0.5 | 8 | 2 | MIC (Streptococcus pneumoniae [21]): 0.5 mg/L; MIC (Streptococcus pneumoniae [22]): 0.5 mg/L; MIC (Streptococcus pneumoniae [23]): 0.5 mg/L; MIC (Streptococcus pneumoniae [24]): 0.5 mg/L; MIC (Streptococcus pneumoniae [25]): 0.5 mg/L; MIC (Streptococcus pneumoniae [26]): 0.5 mg/L; MIC (Streptococcus pneumoniae [27]): 0.5 mg/L; MIC (Streptococcus pneumoniae [28]): 0.5 mg/L; MIC (Streptococcus pneumoniae [29]): 1 mg/L
O=C(O)c1cn(C2CC2)c2cc(N3CCNCC3)c(F)cc2c1=O [CIPROFLOXACIN] | 0.12 | 1 | 2 | 32 (≈ 96.6 µM) | 8 (≈ 24.1 µM) | 0.5 | 0.12 | 1 | 4 | 1 | 0.25 | 1 | 8 | 0.25 (≈ 0.754 µM) | 4 | 8 | 1 | 2 | 8 (≈ 24.1 µM) | 1 (≈ 3.02 µM) | MIC (Streptococcus pneumoniae [14]): 0.25 mg/L (≈ 0.754 µM); MIC (Streptococcus pneumoniae [21]): 32 mg/L; MIC (Streptococcus pneumoniae [22]): 1 mg/L; MIC (Streptococcus pneumoniae [23]): 4 mg/L; MIC (Streptococcus pneumoniae [24]): 8 mg/L; MIC (Streptococcus pneumoniae [25]): 0.12 mg/L; MIC (Streptococcus pneumoniae [26]): 16 mg/L; MIC (Streptococcus pneumoniae [27]): 8 mg/L (≈ 24.1 µM); MIC (Streptococcus pneumoniae [28]): 8 mg/L; MIC (Streptococcus pneumoniae [29]): 16 mg/L

From ChEMBL document CHEMBL1687824, “Overexpression of patA and patB, which encode ABC transporters, is associated with fluoroquinolone resistance in clinical isolates of Streptococcus pneumoniae” (2011)
